B1: tRNA (parent)
chain: GUUCCGUUGGCGUAAUGGUAACGCGUCUCCCUCCUAAGGAGAAGACUGCGGGUUCGAGUCCCGUACGGAACG

Fewer inactive variants are shown than the library holds.

The data set covers variants of B1. Put plainly: yeast fitness relative to wild type (ratio to wild type); higher = fitter; tRNA-Arg(CCU), competitive growth, 37 C, YPD. The gist of the method:
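Changes in genotype frequencies gave Darwinian fitness relative to wild type. Frequencies were read by 100-nucleotide paired-end sequencing of gene amplicons before and after pooled Saccharomyces cerevisiae strains, carrying tRNA-Arg(CCU) gene variants at the native locus, were competed in YPD at 37°C for 24 hours in six replicates. A genotype was kept only with ≥ 100 starting reads, and estimates < 0.5 were set to 0.5.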
For GUUCCGUUAGCCUAAUAGUAAGGCGUCUCUCUCGUAAGGAGAAGACUGCGGGUUCGAGGCCCGUACGGAACG [G9A G12C G17A C22G C30U C34G U59G], the yeast fitness was not above 0.5. As to GUUCCGUUGGCGUAAUGGUAACGCGUCUUCCUGCUAAGGCGAAGACUGCGGGUUCGGGUCCCGUACGGAACG [C29U C33G A40C A57G], the yeast fitness is not above 0.5. As for GUUGCGUUGGCGUAAUGGUAACGCGUCUCCCUCCUAAGGAGAAGACUGCGGGUUCGAGUCCAGUAUGGAACG [C4G C62A C66U], the yeast fitness worked out at 0.704. GUUCCGUUGGCGUAAUGGUUACGCGUCUCCCUCUUAAGGAGAAGACUGCGCGUUCGAGUCCCGUACGGAACG [A20U C34U G51C]: the yeast fitness is not above 0.5.

In the case of GUUCCGUUGGCGUAAUGGUGACGCGUCUCCCUCCUAAGGAGAAGACUGCGGGUUCGAGUCGCGUACGGAACG [A20G C61G], the yeast fitness came out at 0.617. On to GUUCCGUUGGCGUAAUGGUAACGCGUCACCCUCCCACGGAGAAGACUGCGGGUUCGAGUCCCGUACGGAACG [U28A U35C A37C], for which the yeast fitness turned out to be 0.647. As for GUUCCGUUGGCGUAAUGGUCACGCGUGUCCCUCCUAAGGAGAAGACUGCGGGUUCGCGUCCCGUACGGAACG [A20C C27G A57C], the yeast fitness is not above 0.5.

On to GUUCCGUUGGCGUAAUGGUAACGCGUCUCCCUCCUAAGCAGAACACUGCGGGUUCGAGUCCCGUACGGAACG [G39C G44C], for which the yeast fitness amounted to 0.749. As to GUUCCGUUGGGGUAAUGGUAACGCGUCUCCCUCCUACGGAGAAGACUGCGAGUUCGAGUCCCGUACAGAACG [C11G A37C G51A G67A], the yeast fitness was not above 0.5. For GUUCUCUUGGCGUGAUGGUAACGCGUCUCCCUCCUAAGGAGAAGACUGCGGGUUCGAGUCCCGUACGGAACG [C5U G6C A14G], the yeast fitness is not above 0.5. For the variant GUUUCGUUGGCGUAAUGGUAACGCGUCUCCCUCCUAAGCAGAAGACUGCGGGUUCGAGUUCCGUACGGAACG [C4U G39C C60U], the yeast fitness is not above 0.5.

On to GUUCCGUUGGCGUAAUCGUAACGCGUCUCCCUCCUAAGGAGAAGACUGCGGGUUGGAGUCCCGUACAGCACG [G17C C55G G67A A69C], for which the yeast fitness is not above 0.5. In the case of GUUCCGUUGGCGUAAUGGUCACGCGUCUCCCUCCUAAGGAGAAGACUGCGGGUUCGAGUCGAGUACGGAACG [A20C C61G C62A], the yeast fitness is not above 0.5.

Regarding GCUCCGUUGGCGUAAUGGUAUCGCGUCUCCCUCCUAAGGCGAAGACUGCGGGUUCCAGUCCCGUACGGAACG [U2C A21U A40C G56C], the yeast fitness was determined as 0.66. The same measure for GUUCCGUUGGCGUAAUGGUAACGCGUCUCCCUCCUAAAGAGAAGACUGCGGGUUCGAGUUCCGUACCGAACG [G38A C60U G67C]: not above 0.5; for GUACCGUUGGCGUAAUGGUAACGCGUCUCCCUCCUAAGGAGAAGAUUACGGGUUCGAGUCCCGUACGGAACG [U3A C46U G48A]: 0.695; for GUUCCGUUGGAGUAAUGGUAAGGCGUCUCCCUCCUAAGGAGAAGACUCCGGGUUCGAGUCCCGUACGGAACG [C11A C22G G48C]: 0.535.

Consider GUUCCGUUGGCGUAAUGGUAACGCGUCUCCCUCCUAAGGACAAGACUGCGGGUUCGAGUCCCGUACGGACCG [G41C A70C], for which the yeast fitness turned out to be 0.858. For the variant GUUCCGUUGGCGUAAUCGUAAUGCGUCUCCCCCCUAAGGUGAAGACUGCGGGUUCGAGUCCCGUGCGGAACG [G17C C22U U32C A40U A65G], the yeast fitness is not above 0.5. Under GUUCCGUUGGCGUAACGGUAACGCGUUUCCCUCCUAAGGAGAAGACUGCGGGUUCGAGUCCCGUACGGAACG [U16C C27U] stands 1.02. Under GUUCCGUUGGCGUAAUGGCAACGCGUCUCCCUGCUUAGGAGAAAACUGCGGGUUCGAGUCCCGUACGGAACG [U19C C33G A36U G44A] stands not above 0.5; under GUUCCGAUGGCGUAAUGGUAACGCGUCUCCCUCCUAAGGAGAAGACUGCGGGUUCGAGUCCCGUGCGGAACG [U7A A65G], 1.03; under GUUCCGUUGGUGUAAUGGUAACGUGUCUCCCUCGUAAGGAGAAGACUGCGGGUUCGAGUCCCGAACGGAACG [C11U C24U C34G U64A], not above 0.5. In the case of GUUCCGUUGACAUAAUGGUAACGCGUCUCCCUCCUAAGGAGAAGACUGCGGGUUCGAGUCCCGUACGGAACG [G10A G12A], the yeast fitness turned out to be 0.805. As to GUUCCGUCGGCGUAAUGGUAACGCGUCUCCUUCCUAAGGAGAUGACUACGGGAUCGAGUCCCGUACGGAACG [U8C C31U A43U G48A U53A], the yeast fitness is not above 0.5. In the case of GUUCCGUUGGCGUAAUGGUAACGCGUUUCCCCCCUAAGGAAUAAAUUGCGGGUUCGAAUUCCGUACGGAACG [C27U U32C G41A A42U G44A C46U G58A C60U], the yeast fitness is not above 0.5.

Take GUUCCGUUGGCGUAAUGGUAACGGGACUCCCUCCUAAGGAGAAGAAUGCGGGUUCGAGUCCUGUACGGAACG [C24G U26A C46A C62U]: the yeast fitness worked out at 0.578. With GUUCCGUUGGCGUGAUGGUAGCGCGUUUCCCUCCUAAGGAGAAGCCUCCGGGUUCGAGUCGCGUACGGAACG [A14G A21G C27U A45C G48C C61G], the yeast fitness was not above 0.5. With GUUCCGUUGGCGUAAUGGUACCGCGUCACCCUCCUAAGGAGAAGACUGCGGGUUCGAGUCCCGUACGGAACG [A21C U28A], the yeast fitness is 0.738. Regarding GUUCCGUUGCCGUAAUGGUAACCCGUCUCCCUCCUAAGGAGAAGACUACGGACUCGAGUCACGUACGGAACG [G10C G23C G48A G52A U53C C61A], the yeast fitness was 0.52.

On to GUUCAGUUGGCGUAAUGGUAACGGGUCUCCCUCCUAAGGAGAAGACUGCGGGUUCGAGUCCCGUACGGAACG [C5A C24G], for which the yeast fitness came out at 0.621. With GUUCCAUUGGCGUAAUGGUAACGCGUCUCCCUCCUAAGGAGAAGUCUGUGGGUUCGAGUCCCGUACGGAACG [G6A A45U C49U], the yeast fitness stood at 0.564. Take GUUCCGCUGGCGUAAUGGUAAUGCGUCUCCCUCCUAAGGAGAAGACUGCGGGAUCGAGUCCCGUACGGAACG [U7C C22U U53A]: the yeast fitness came out at 0.71.

As to GUUCCGUUGGCGUAAUGGUAACGCGACUCCCUCGUAAGGAGAAGACUGCGGGUUCGAGUCCCGUACGGAACG [U26A C34G], the yeast fitness came to 0.618. On to GUUCCGUUGGCGUAAUGGUAACGGGUCUCUCUCCUAAGGAGAAGACUGGGGGUUCGAGUCCCGUACGGAACG [C24G C30U C49G], for which the yeast fitness stood at 0.664. Take GUUCCGUUGGCGUAAGGGUAACGCGGCUCCCUCCUAAGGAGAAGACUGCGGGUGCGAGUCCCGUACGGAACG [U16G U26G U54G]: the yeast fitness amounted to 0.743. For GUUCCGUUGGUGUAAUGGUAACGCGUCUCCCUCCUAAGGAGAAGACUGUGGGUUCGAGUCACGUACGGAACG [C11U C49U C61A], the yeast fitness was 0.555.

For GUUCCGCUGGCGUAAUGGUAACGCGUCUCCCUCCUAAGGAGAUGACUGCGGGUUCGAGUCCCGUACGGAACG [U7C A43U], the yeast fitness is 0.949.

The record behind these values is the RNAGym collection of RNA variant scans (doi:10.1126/science.aae0568).
